This note sets out measurements from ChEMBL document CHEMBL2380229, “Design, synthesis, cytotoxic evaluation and tubulin inhibitory activity of 4-aryl-5-(3,4,5-trimethoxyphenyl)-2-alkylthio-1H-imidazole derivatives” (Bioorg Med Chem, 2013).

In one assay the test system is AGS. Nature of the assay: Cytotoxicity against human AGS cells assessed as growth inhibition after 48 hrs by MTT assay. The assay is classed as functional, cell-based. Put shortly: (§1)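 MTT assay. Cells seeded at 8000–10,000 viable cells per well and allowed 24 h before a 48 h compound exposure. MTT (5 mg/mL solution) added for a further 4 h, then formazan dissolved in DMSO. Absorbance read at 550 nm against a 690 nm reference. Two independent experiments in triplicate. IC50 by nonlinear regression, mean ± SD.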
A general note: Tetrazolium assays rely on reduction of a dye to a coloured formazan, in cell work by metabolically active cells.

For assay [1], the system named is NIH3T3. Put plainly: Cytotoxicity against mouse NIH/3T3 cells assessed as growth inhibition after 48 hrs by MTT assay. Conditions: NIH3T3, 48 h. The assay is classed as functional, cell-based. The procedure, abridged: as §1
Another assay deals with HT-29. Nature of the assay: Cytotoxicity against human HT-29 cells assessed as growth inhibition after 48 hrs by MTT assay. In kind it is functional, cell-based. The following applies: HT-29, 48 h. Put shortly: as §1
A further assay relates to MCF7. Put plainly: Cytotoxicity against human MCF7 cells assessed as growth inhibition after 48 hrs by MTT assay. The assay is classed as functional, cell-based. Conditions: MCF7, 48 h. Put shortly: as §1
The species named for assay [2] is Ovis aries. Nature of the assay: Inhibition of sheep brain microtubule polymerization at 5 uM after 15 mins by UV-vis spectrophotometric analysis. Put shortly:
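Purified tubulin (12 µM) in PEM buffer (100 mM PIPES pH 6.9, 1 mM MgSO4, 1 mM EGTA) preincubated 15 min with compound (5 µM final), then cooled to 0 °C. GTP added to 1 mM final. Assembly started by warming from 0 to 37 °C and followed by absorbance at 350 nm. Positive control at 2 µM final.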

Assay [3] is filed under the species Ovis aries. Put plainly: Inhibition of sheep brain microtubule polymerization at 2 uM after 15 mins by UV-vis spectrophotometric analysis. The procedure, abridged:
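Purified microtubule protein preincubated 15 min with compound in PEM buffer (100 mM PIPES pH 6.9, 1 mM MgSO₄, 1 mM EGTA), then cooled to 0 °C. GTP added (1 mM final), and assembly started by warming from 0 to 37 °C. Polymerization followed as absorbance change at 350 nm.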

For assay [4], the system named is NIH3T3. Put plainly: Cell cycle arrest in mouse NIH/3T3 cells assessed as accumulation at S phase at 0.10 uM after 24 hrs by propidium iodide staining-based FACS flow cytometric analysis (reference value: 24.39%). In kind it is functional.
Assay [5] relates to NIH3T3. Nature of the assay: Cell cycle arrest in mouse NIH/3T3 cells assessed as accumulation at G2/M phase at 0.10 uM after 24 hrs by propidium iodide staining-based FACS flow cytometric analysis (reference value: 35.70%). In kind it is functional. (In general: Flow cytometry measures light scatter and fluorescence of single cells or particles in a stream.)
Assay [6] deals with NIH3T3. Nature of the assay: Cell cycle arrest in mouse NIH/3T3 cells assessed as accumulation at G0/G1 phase at 0.10 uM after 24 hrs by propidium iodide staining-based FACS flow cytometric analysis (reference value: 39.91%). In kind it is functional.

The structures appear in SMILES notation. Active and inactive are the calls of the source. No cut-off for these calls is given here.

A word on the IC50: it is the point on the concentration scale where inhibition reaches its midpoint. With `CCSc1nc(-c2cc(OC)c(OC)c(OC)c2)c(-c2ccc(OC)c(OC)c2)[nH]1`, the IC50 worked out at 37.2 µM in the assay on AGS, 14.1 µM with NIH3T3 [1], 21 µM in the assay with HT-29 and 13.2 µM in the assay on MCF7. Further, the “microtubule polymerization inhibition (active/inactive call)” value in the assay filed under Ovis aries [2] is “Active”.

For `CCSc1nc(-c2cc(OC)c(OC)c(OC)c2)c(-c2cccc(OC)c2OC)[nH]1`, the IC50 stood at 39 µM in the assay on AGS, 27.2 µM with NIH3T3 [1], 36.7 µM with HT-29 and 22.9 µM in the assay with MCF7.

Turning to `CCSc1nc(-c2cc(OC)c(OC)c(OC)c2)c(-c2ccc(OC)cc2)[nH]1`, the IC50 came to 0.07 µM in the assay on AGS, 0.26 µM in the assay on NIH3T3 [1], 0.36 µM in the assay with HT-29 and 0.75 µM with MCF7. Besides, the “microtubule polymerization inhibition (active/inactive call)” value in the assay listed under Ovis aries [2] was “Active”.

Consider `CCSc1nc(-c2cc(OC)c(OC)c(OC)c2)c(-c2ccc(OC)cc2OC)[nH]1`, for which the IC50 stood at 18.6 µM in the assay on AGS, 7.25 µM with NIH3T3 [1], 6.56 µM in the assay on HT-29 and 3.55 µM in the assay with MCF7.

With `COc1ccc(-c2[nH]c(SC)nc2-c2cc(OC)c(OC)c(OC)c2)c(OC)c1`, the 50% inhibitory concentration (IC50) in the assay with AGS was found to be 23.2 µM; with NIH3T3 [1] it was 11.9 µM; in the assay on HT-29 it was 18.6 µM; in the assay on MCF7 it was 4.15 µM.

`COc1cc(-c2nc(SC)[nH]c2-c2cc(OC)c(OC)c(OC)c2)cc(OC)c1OC`: the IC50 in the assay with NIH3T3 [1] and in the assay with HT-29 was over 50 µM each time.

Turning to `COc1ccc(-c2nc(SC)[nH]c2-c2ccc(OC)c(OC)c2)cc1OC`, the IC50 with AGS was determined as 34.8 µM; with NIH3T3 [1], 35.8 µM; in the assay on HT-29 it was 24.1 µM; in the assay with MCF7 it was 17.2 µM.

Consider `COc1ccc(/C=C\c2cc(OC)c(OC)c(OC)c2)cc1O` [COMBRETASTATIN A4], for which the IC50 with AGS is 0.04 µM; in the assay on NIH3T3 [1], 0.02 µM; in the assay on HT-29, 0.18 µM; in the assay with MCF7, 0.4 µM. Moreover, the inhibition result in the assay listed under Ovis aries [3] is “Active”.

With `COc1cc(-c2nc(SC)[nH]c2-c2cccc(OC)c2OC)cc(OC)c1OC`, the IC50 stood at 35.3 µM with AGS, 30.2 µM with NIH3T3 [1], 27.5 µM with HT-29 and 18.1 µM in the assay on MCF7.

For `COc1ccc(-c2[nH]c(SC)nc2-c2cc(OC)c(OC)c(OC)c2)cc1`, the results for the Activity with NIH3T3 [4], in the assay on NIH3T3 [5] and in the assay with NIH3T3 [6] were 7.07%, 91.93% and 1.01%, respectively. For the same compound, the IC50 is 0.06 µM with AGS, 0.06 µM in the assay with NIH3T3 [1], 0.25 µM in the assay with HT-29 and 0.52 µM in the assay on MCF7. In addition, the “microtubule polymerization inhibition (active/inactive call)” value in the assay listed under Ovis aries [2] is “Active”.

Turning to `CCSc1nc(-c2ccc(OC)c(OC)c2)c(-c2ccc(OC)c(OC)c2)[nH]1`, the IC50 in the assay on AGS was found to be 33.6 µM; in the assay with NIH3T3 [1], 27.6 µM; in the assay with HT-29 it was 21.2 µM; in the assay on MCF7 it was 15.1 µM.

Regarding `COc1ccc(-c2[nH]c(SC)nc2-c2cc(OC)c(OC)c(OC)c2)cc1OC`, the 50% inhibitory concentration (IC50) in the assay on AGS stood at 10.6 µM; in the assay on NIH3T3 [1] it was 6.01 µM; with HT-29, 4.82 µM; in the assay with MCF7, 4.04 µM. The “microtubule polymerization inhibition (active/inactive call)” value in the assay filed under Ovis aries [2] is “Active”.

Take `COc1ccccc1-c1[nH]c(SC)nc1-c1cc(OC)c(OC)c(OC)c1`: the IC50 in the assay on AGS came out at 48.4 µM; with NIH3T3 [1], 38.7 µM; in the assay with HT-29, 21.7 µM; in the assay with MCF7, 12.2 µM.

For `CCSc1nc(-c2cc(OC)c(OC)c(OC)c2)c(-c2cc(OC)c(OC)c(OC)c2)[nH]1`, the IC50 in the assay with NIH3T3 [1] and in the assay on HT-29 was over 50 µM throughout.

On to `CCSc1nc(-c2cc(OC)c(OC)c(OC)c2)c(-c2ccccc2OC)[nH]1`, for which the IC50 in the assay on AGS worked out at 40.7 µM; with NIH3T3 [1], 36.2 µM; with HT-29 it was 18.6 µM; with MCF7, 11 µM.
